Results from the M2OR odorant receptor database.
Where a chain is given by its changes, count along the chain named.

Experiments:
Settings in all cases: stereoisomer not certain
[1] = target: T1, OR52I1 (Homo sapiens) (UniProt Q8NGK6)
T1 sequence (whole entry): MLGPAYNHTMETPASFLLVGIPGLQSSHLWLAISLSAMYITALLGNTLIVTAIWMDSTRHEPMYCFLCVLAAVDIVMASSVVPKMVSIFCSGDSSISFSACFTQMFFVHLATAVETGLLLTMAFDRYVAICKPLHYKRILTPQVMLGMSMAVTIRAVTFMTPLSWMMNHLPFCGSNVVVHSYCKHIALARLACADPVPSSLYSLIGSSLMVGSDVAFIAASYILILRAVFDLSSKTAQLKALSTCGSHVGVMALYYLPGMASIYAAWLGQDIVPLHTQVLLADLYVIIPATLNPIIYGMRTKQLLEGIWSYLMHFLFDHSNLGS
Method in brief: (§1)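 Each receptor–molecule pair is labelled responsive or non-responsive (inactive) according to whether the original authors judged the measured signal statistically different from baseline. The data were taken from the main text and supplementary material of published papers and checked for typos and inconsistencies. Assay methods differed by source, with transient luciferase assays in mammalian cell lines being common.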

[2] = target: T2, OR52I2 (Homo sapiens) (UniProt Q8NH67)
T2 sequence (whole entry): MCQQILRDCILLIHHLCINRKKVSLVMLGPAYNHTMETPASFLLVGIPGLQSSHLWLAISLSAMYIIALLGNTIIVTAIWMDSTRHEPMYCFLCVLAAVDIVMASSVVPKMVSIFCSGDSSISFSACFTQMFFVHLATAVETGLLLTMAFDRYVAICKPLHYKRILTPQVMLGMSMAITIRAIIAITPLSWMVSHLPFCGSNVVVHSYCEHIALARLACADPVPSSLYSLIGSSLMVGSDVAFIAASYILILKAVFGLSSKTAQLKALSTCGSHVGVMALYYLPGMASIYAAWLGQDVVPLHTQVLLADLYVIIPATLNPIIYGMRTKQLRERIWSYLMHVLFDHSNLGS
Method in brief: as §1

[3] = target: OR52J3 (Homo sapiens) (UniProt Q8NH60)
OR52J3 (Homo sapiens), sequence (Q8NH60 whole entry): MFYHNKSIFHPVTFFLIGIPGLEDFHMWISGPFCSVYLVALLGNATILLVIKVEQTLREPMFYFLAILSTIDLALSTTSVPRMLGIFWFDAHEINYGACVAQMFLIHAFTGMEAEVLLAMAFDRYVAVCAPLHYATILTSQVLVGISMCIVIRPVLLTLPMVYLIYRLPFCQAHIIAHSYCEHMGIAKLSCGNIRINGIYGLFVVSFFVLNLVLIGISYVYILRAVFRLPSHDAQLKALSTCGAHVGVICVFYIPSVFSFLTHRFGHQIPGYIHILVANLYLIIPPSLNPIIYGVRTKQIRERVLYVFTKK
Method in brief: as §1

[4] = target: T3, OR52K1 (Homo sapiens) (UniProt Q8NGK4)
T3 sequence (whole entry): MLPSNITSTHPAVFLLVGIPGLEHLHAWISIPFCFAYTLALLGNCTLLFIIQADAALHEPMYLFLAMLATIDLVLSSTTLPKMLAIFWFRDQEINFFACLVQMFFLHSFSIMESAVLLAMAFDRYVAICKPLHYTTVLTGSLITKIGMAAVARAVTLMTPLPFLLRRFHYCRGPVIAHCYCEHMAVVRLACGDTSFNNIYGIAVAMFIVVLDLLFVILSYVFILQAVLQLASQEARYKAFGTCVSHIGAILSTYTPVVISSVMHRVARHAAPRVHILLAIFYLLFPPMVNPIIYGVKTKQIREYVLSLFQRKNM
Method in brief: as §1

[5] = target: T4, OR52K2 (Homo sapiens) (UniProt Q8NGK3)
T4 sequence (whole entry): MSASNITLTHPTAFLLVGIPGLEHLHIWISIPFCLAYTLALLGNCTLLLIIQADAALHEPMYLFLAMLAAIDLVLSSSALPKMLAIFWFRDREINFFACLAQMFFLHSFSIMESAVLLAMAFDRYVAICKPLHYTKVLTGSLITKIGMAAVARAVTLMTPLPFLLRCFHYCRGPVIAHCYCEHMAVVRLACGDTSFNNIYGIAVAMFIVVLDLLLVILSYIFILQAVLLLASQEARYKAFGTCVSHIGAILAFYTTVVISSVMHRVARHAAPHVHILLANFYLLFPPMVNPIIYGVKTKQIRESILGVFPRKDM
Method in brief: as §1

[6] = target: T5, OR52L1 (Homo sapiens) (UniProt Q8NGH7)
T5 sequence (whole entry): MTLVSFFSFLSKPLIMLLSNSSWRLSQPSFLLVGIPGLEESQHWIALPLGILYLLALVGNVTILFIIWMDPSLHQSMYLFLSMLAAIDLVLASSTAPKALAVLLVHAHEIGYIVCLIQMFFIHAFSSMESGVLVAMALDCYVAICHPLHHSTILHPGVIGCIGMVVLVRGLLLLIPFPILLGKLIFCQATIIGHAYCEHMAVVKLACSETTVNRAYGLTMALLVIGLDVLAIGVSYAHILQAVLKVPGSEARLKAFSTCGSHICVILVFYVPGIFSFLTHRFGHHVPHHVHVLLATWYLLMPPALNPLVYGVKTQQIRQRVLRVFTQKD
Method in brief: as §1

[7] = target: T6, OR52M1 (Homo sapiens) (UniProt Q8NGK5)
T6 sequence (whole entry): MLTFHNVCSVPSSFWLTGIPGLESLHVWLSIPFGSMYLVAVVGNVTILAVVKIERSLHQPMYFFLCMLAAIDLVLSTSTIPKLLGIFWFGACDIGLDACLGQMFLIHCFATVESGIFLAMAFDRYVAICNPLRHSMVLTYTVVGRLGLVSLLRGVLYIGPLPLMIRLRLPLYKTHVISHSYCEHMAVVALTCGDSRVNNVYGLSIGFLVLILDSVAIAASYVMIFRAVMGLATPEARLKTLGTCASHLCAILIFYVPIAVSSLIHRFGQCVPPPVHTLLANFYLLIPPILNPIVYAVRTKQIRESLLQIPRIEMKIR
Method in brief: as §1

[8] = target: T7, OR52N1 (Homo sapiens) (UniProt Q8NH53)
T7 sequence (whole entry): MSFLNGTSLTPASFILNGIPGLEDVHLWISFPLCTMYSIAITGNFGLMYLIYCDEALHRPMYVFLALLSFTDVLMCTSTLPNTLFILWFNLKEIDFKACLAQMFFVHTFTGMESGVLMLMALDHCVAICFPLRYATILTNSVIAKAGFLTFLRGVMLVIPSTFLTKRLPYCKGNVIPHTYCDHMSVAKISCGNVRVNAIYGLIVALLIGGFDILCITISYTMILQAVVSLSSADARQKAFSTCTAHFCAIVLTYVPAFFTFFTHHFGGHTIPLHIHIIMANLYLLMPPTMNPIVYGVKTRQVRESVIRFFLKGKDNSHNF
Method in brief: as §1

[9] = target: T8, OR52N2 (Homo sapiens) (UniProt Q8NGI0)
T8 sequence (whole entry): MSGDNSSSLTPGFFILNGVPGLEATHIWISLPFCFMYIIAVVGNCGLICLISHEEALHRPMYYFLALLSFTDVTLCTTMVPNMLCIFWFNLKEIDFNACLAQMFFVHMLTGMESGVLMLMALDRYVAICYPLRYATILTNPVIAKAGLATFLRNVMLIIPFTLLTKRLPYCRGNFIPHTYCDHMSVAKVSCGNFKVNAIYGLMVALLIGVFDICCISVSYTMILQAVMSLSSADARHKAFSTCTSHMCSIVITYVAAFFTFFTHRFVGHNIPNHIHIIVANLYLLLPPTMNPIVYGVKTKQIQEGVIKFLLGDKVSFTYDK
Method in brief: as §1

[10] = target: T9, OR52N4 (Homo sapiens) (UniProt Q8NGI2)
T9 sequence (whole entry): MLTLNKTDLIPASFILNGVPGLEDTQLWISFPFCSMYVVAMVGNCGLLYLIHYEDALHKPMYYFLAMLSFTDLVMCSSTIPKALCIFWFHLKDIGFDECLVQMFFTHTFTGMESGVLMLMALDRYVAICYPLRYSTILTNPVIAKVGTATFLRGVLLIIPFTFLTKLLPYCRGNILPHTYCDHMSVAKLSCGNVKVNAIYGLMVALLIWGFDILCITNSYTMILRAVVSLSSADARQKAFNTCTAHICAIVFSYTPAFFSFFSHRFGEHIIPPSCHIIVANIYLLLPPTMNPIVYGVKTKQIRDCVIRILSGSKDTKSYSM
Method in brief: as §1

[11] = target: T10, OR52N5 (Homo sapiens) (UniProt Q8NH56)
T10 sequence (whole entry): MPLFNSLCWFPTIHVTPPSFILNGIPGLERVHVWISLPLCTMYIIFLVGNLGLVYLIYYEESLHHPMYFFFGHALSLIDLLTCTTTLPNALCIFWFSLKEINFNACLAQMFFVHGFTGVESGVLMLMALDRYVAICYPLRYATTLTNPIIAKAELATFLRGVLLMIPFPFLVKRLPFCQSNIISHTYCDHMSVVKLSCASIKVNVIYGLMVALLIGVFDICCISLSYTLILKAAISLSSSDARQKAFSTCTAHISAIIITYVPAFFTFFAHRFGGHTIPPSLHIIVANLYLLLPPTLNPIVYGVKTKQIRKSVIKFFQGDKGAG
Method in brief: as §1

[12] = target: T11, OR52R1 (Homo sapiens) (UniProt Q8NGF1)
T11 sequence (whole entry): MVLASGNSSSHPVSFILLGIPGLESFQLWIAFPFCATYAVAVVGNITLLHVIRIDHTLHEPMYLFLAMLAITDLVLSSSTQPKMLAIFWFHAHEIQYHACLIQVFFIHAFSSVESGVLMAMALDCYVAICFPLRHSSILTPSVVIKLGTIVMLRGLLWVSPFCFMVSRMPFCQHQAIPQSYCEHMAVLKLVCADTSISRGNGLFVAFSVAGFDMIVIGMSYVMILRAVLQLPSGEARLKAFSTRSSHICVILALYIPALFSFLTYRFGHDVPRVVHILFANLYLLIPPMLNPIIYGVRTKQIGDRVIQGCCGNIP
Method in brief: as §1

[13] = target: T12, OR52W1 (Homo sapiens) (UniProt Q6IF63)
T12 sequence (whole entry): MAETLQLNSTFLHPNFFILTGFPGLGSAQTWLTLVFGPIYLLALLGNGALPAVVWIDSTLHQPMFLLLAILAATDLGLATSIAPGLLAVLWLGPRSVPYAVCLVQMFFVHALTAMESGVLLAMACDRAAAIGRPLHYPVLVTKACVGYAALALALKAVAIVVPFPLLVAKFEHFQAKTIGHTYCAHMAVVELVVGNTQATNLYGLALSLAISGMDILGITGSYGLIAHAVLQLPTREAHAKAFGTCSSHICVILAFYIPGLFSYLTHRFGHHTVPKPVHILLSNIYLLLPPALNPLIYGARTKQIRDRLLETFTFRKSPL
Method in brief: as §1

[14] = target: OR52Z1P (Homo sapiens) (UniProt P0C646)
OR52Z1P (Homo sapiens), sequence (P0C646 whole entry): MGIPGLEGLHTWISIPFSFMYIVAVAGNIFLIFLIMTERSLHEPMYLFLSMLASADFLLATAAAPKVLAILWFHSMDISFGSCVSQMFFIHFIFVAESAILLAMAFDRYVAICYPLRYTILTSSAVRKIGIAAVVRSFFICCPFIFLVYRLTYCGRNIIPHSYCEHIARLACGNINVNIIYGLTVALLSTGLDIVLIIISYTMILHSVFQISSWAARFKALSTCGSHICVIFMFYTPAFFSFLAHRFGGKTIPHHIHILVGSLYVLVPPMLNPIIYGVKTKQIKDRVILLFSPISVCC
Method in brief: as §1

[15] = target: T13, OR56A1 (Homo sapiens) (UniProt Q8NGH5)
T13 sequence (whole entry): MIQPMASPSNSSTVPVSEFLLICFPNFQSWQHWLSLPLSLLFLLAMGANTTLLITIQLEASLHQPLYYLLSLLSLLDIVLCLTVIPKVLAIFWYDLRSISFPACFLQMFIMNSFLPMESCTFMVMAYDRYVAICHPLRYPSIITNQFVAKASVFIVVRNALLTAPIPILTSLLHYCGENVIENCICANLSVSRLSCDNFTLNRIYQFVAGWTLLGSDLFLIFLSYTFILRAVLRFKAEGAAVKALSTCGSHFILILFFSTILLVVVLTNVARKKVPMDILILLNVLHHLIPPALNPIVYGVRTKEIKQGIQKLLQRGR
Method in brief: as §1

[16] = target: T14, OR56A3 (Homo sapiens) (UniProt Q8NH54)
T14 sequence (whole entry): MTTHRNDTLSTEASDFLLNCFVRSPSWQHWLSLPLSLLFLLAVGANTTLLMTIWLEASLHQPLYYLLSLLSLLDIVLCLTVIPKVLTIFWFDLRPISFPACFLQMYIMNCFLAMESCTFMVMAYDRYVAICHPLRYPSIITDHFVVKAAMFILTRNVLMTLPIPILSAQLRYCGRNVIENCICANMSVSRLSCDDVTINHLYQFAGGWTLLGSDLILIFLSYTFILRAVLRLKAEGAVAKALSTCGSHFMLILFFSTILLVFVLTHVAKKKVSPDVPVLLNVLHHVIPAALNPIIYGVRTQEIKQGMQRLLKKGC
Method in brief: as §1

[17] = target: T15, OR56A4 (Homo sapiens) (UniProt Q8NGH8)
T15 sequence (whole entry): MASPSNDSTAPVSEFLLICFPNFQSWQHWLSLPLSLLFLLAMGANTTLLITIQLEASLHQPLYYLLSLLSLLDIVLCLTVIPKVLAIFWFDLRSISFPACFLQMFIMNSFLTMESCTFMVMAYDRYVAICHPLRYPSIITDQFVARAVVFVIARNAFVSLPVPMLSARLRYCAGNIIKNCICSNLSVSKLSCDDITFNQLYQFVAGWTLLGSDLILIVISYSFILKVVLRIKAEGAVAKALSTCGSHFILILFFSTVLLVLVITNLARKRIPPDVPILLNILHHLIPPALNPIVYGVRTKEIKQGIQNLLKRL
Method in brief: as §1

[18] = target: T16, OR56A5 (Homo sapiens) (UniProt P0C7T3)
T16 sequence (whole entry): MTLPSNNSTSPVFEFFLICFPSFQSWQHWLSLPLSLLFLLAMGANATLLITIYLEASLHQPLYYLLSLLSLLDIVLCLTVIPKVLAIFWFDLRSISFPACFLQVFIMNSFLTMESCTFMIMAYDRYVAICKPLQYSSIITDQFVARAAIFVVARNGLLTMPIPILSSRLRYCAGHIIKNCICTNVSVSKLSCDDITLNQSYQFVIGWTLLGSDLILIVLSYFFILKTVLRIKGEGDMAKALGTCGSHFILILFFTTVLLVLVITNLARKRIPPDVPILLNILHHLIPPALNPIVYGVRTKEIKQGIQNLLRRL
Method in brief: as §1

[19] = target: T17, OR56B1 (Homo sapiens) (UniProt Q8NGI3)
T17 sequence (whole entry): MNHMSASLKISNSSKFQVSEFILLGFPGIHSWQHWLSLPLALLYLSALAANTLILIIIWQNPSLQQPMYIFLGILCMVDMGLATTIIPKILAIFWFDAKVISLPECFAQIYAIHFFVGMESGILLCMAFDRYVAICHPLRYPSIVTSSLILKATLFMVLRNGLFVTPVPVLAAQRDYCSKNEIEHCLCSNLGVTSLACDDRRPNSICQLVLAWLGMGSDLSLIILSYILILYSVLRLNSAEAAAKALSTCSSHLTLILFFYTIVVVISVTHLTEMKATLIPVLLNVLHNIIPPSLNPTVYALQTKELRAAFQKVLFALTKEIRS
Method in brief: as §1

[20] = target: T18, OR52L1 (Homo sapiens) (UniProt Q8NGH7); remark: listed apart in the source
T18 sequence (whole entry): T5 sequence (whole entry) with C140R, C161R, K183T, W297R
Method in brief: as §1

Measured: odorant receptor agonist call

CC1CCCCCCCCCCCCC(=O)C1 (configuration not stated)
not listed: [20]
inactive: all other assays above

CCCC(S)CCOC(C)=O (configuration not stated)
not listed: [6] | [14] | [17]
inactive: all other assays above

CCCCCCC=CCCC=O
not listed: [14] | [20]
inactive: all other assays above

CCCCCC(=O)C(C)C(C)=O (configuration not stated)
not listed: [14] | [20]
inactive: all other assays above
